Source: publication PMC11904594 (Current Research in Microbial Sciences, 2025)
In brackets after ≈: the same amount, converted by molar mass.

Key:
S. aureus ATCC 29,213 [1] = assay: MIC, broth microdilution; assay type: cell-based, Staphylococcus aureus; settings: MHB II, 10^6 CFU/ml, 37 °C, 24 h, triplicate
Outline: (§1)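 Broth microdilution per CLSI. Strains were freshly plated on LB agar from glycerol stocks; the colistin-resistant lpxD mutant was plated on LB with 10 µg/ml colistin. Inoculum was 10^6 CFU/ml in Mueller Hinton broth II with two-fold dilutions of test compound from 100 to 0.10 µg/ml, incubated at 37 °C for 24 h. MIC was the lowest concentration with no growth.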

S. aureus MRSA USA 300 [2] = assay: MIC, broth microdilution; assay type: cell-based, Staphylococcus aureus; settings: MHB II, 10^6 CFU/ml, 37 °C, 24 h, triplicate
Outline: as §1

[3] = test system: P. aeruginosa ATCC 27,853; assay: MIC, broth microdilution; assay type: cell-based, Pseudomonas aeruginosa; settings: MHB II, 10^6 CFU/ml, 37 °C, 24 h, triplicate
Outline: as §1

P. aeruginosa (ST175–1) [4] = assay: MIC, broth microdilution; assay type: cell-based, Pseudomonas aeruginosa; settings: MHB II, 10^6 CFU/ml, 37 °C, 24 h, triplicate
Outline: as §1

A. baumannii ATCC 19,606 [5] = assay: MIC, broth microdilution; assay type: cell-based, Acinetobacter baumannii; settings: MHB II, 10^6 CFU/ml, 37 °C, 24 h, triplicate
Outline: as §1

A. baumannii IB010 [6] = assay: MIC, broth microdilution; assay type: cell-based, Acinetobacter baumannii; settings: MHB II, 10^6 CFU/ml, 37 °C, 24 h, triplicate
Outline: as §1

A. baumannii Ab-1 [7] = assay: MIC, broth microdilution; assay type: cell-based, Acinetobacter baumannii; settings: MHB II, 10^6 CFU/ml, 37 °C, 24 h, triplicate
Outline: as §1

[8] = test system: K. pneumoniae ATCC 43,816; assay: MIC, broth microdilution; assay type: cell-based, Klebsiella pneumoniae; settings: MHB II, 10^6 CFU/ml, 37 °C, 24 h, triplicate
Outline: as §1

K. pneumoniae CG258 [9] = assay: MIC, broth microdilution; assay type: cell-based, Klebsiella pneumoniae; settings: MHB II, 10^6 CFU/ml, 37 °C, 24 h, triplicate
Outline: as §1

E. coli ATCC 25,922 [10] = assay: MIC, broth microdilution; assay type: cell-based, Escherichia coli; settings: MHB II, 10^6 CFU/ml, 37 °C, 24 h, triplicate
Outline: as §1

E. coli ESBL 1057.1 [11] = assay: MIC, broth microdilution; assay type: cell-based, Escherichia coli; settings: MHB II, 10^6 CFU/ml, 37 °C, 24 h, triplicate
Outline: as §1

S. aureus ATCC 29,213 [12] = assay: Minimum bactericidal concentration; assay type: cell-based, Staphylococcus aureus; settings: lowest concentration reducing at least 99.9 % of growth, plated on LB, 37 °C, 24 h, triplicate
S. aureus MRSA USA 300 [13] = assay: Minimum bactericidal concentration; assay type: cell-based, Staphylococcus aureus; settings: lowest concentration reducing at least 99.9 % of growth, plated on LB, 37 °C, 24 h, triplicate
[14] = test system: P. aeruginosa ATCC 27,853; assay: Minimum bactericidal concentration; assay type: cell-based, Pseudomonas aeruginosa; settings: lowest concentration reducing at least 99.9 % of growth, plated on LB, 37 °C, 24 h, triplicate
P. aeruginosa (ST175–1) [15] = assay: Minimum bactericidal concentration; assay type: cell-based, Pseudomonas aeruginosa; settings: lowest concentration reducing at least 99.9 % of growth, plated on LB, 37 °C, 24 h, triplicate
A. baumannii ATCC 19,606 [16] = assay: Minimum bactericidal concentration; assay type: cell-based, Acinetobacter baumannii; settings: lowest concentration reducing at least 99.9 % of growth, plated on LB, 37 °C, 24 h, triplicate
A. baumannii IB010 [17] = assay: Minimum bactericidal concentration; assay type: cell-based, Acinetobacter baumannii; settings: lowest concentration reducing at least 99.9 % of growth, plated on LB, 37 °C, 24 h, triplicate
A. baumannii Ab-1 [18] = assay: Minimum bactericidal concentration; assay type: cell-based, Acinetobacter baumannii; settings: lowest concentration reducing at least 99.9 % of growth, plated on LB, 37 °C, 24 h, triplicate
[19] = test system: K. pneumoniae ATCC 43,816; assay: Minimum bactericidal concentration; assay type: cell-based, Klebsiella pneumoniae; settings: lowest concentration reducing at least 99.9 % of growth, plated on LB, 37 °C, 24 h, triplicate
K. pneumoniae CG258 [20] = assay: Minimum bactericidal concentration; assay type: cell-based, Klebsiella pneumoniae; settings: lowest concentration reducing at least 99.9 % of growth, plated on LB, 37 °C, 24 h, triplicate
E. coli ATCC 25,922 [21] = assay: Minimum bactericidal concentration; assay type: cell-based, Escherichia coli; settings: lowest concentration reducing at least 99.9 % of growth, plated on LB, 37 °C, 24 h, triplicate
E. coli ESBL 1057.1 [22] = assay: Minimum bactericidal concentration; assay type: cell-based, Escherichia coli; settings: lowest concentration reducing at least 99.9 % of growth, plated on LB, 37 °C, 24 h, triplicate
[23] = test system: 11 bacterial strains (S. aureus, P. aeruginosa, A. baumannii, K. pneumoniae, E. coli); assay: Antimicrobial activity screening, summary over groups of strains; assay type: cell-based; settings: 50 µg/ml screen; all strains, Gram-negative and Gram-positive
11 bacterial strains = assay: MBC, summary over all strains; assay type: cell-based; settings: highest value over all strains, converted to molar
Outline: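 The no-peptide growth well, serially diluted and plated, served as reference. Percent growth was calculated from CFU counts; MBC was the lowest concentration giving ≥99.9 % reduction (CLSI). Triplicate.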

K. pneumoniae CG258 [24] = assay: Time-kill assay; assay type: cell-based, Klebsiella pneumoniae; settings: peptide at 2× MIC
Outline: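 Broth without compound was the growth control. Samples taken at 0, 3, 6 and 24 h were diluted and plated on MH II agar for CFU counts. Each curve was run at least in duplicate.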

P. aeruginosa ST175–1 = assay: Inhibition of biofilm formation; assay type: cell-based, Pseudomonas aeruginosa; settings: ¼ MIC
Outline: (§2)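 Medium was discarded, wells washed with PBS, and biofilm stained with 1 % crystal violet for 15 min at room temperature. After two PBS washes, stain was eluted in 70 % ethanol and read at 595 nm. SBF = (OD595 − OD595 […])/OD600: weak ≤0.5, moderate 0.5–1, strong >1. Triplicate; Kruskal-Wallis with Dunn's test.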

A. baumannii ATCC 19,606 [25] = assay: Inhibition of biofilm formation; assay type: cell-based, Acinetobacter baumannii; settings: ¼ MIC
Outline: as §2

A. baumannii Ab-1 [26] = assay: Inhibition of biofilm formation; assay type: cell-based, Acinetobacter baumannii; settings: ¼ MIC
Outline: as §2

[27] = test system: K. pneumoniae ATCC 43,816; assay: Inhibition of biofilm formation; assay type: cell-based, Klebsiella pneumoniae; settings: ¼ MIC
Outline: as §2

E. coli ATCC 25,922 [28] = assay: Inhibition of biofilm formation; assay type: cell-based, Escherichia coli; settings: ¼ MIC
Outline: as §2

Stability in human serum = assay type: in vitro ADME; settings: 25 % (v/v)
Outline: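 Test compound was added to RPMI with human serum pre-equilibrated at 37 °C, giving 333.33 µM final compound and 25 % (v/v) final serum. Mixtures were stirred at 37 °C for 10, 30, 45 or 60 min. Proteins were precipitated with 96 % ethanol, cooled at 4 °C for 15 min and spun at 14,000 g. Supernatants were run on C18 RP-HPLC (TFA/CH3CN gradient, 220 nm); degradation was taken from loss of native peak area. Duplicate.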

[29] = test system: Galleria mellonella larvae; assay: In vivo toxicity in Galleria mellonella larvae; settings: G. mellonella larvae, 50 µg/larvae (10 μl of 5 mg/ml), 30 °C, N=10 per group
Outline: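 Sixth-instar Galleria mellonella larvae (200–300 mg) were held in sawdust at 4 °C until use. Groups of ten were injected with 10 μl of test compound, colistin or 0.9 % NaCl saline control into the second rear proleg, then kept at 30 °C.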

Q: Which results are given for `CC[C@H](C)[C@H](NC(=O)[C@H](CCCCN)NC(=O)[C@H](CCCCN)NC(=O)[C@H](Cc1ccccc1)NC(=O)[C@H](CC(C)C)NC(=O)[C@H](CCCCN)NC(=O)[C@@H](N)CCCCN)C(=O)N[C@@H](CC(C)C)C(=O)N[C@@H](CCCCN)C(=O)N[C@@H](Cc1ccccc1)C(=O)N[C@@H](CC(C)C)C(N)=O` [BP76]?
A: MIC (S. aureus ATCC 29,213 [1]): 25 µg/mL (≈ 17.8 µM); MIC (S. aureus MRSA USA 300 [2]): 50 µg/mL (≈ 35.6 µM); MIC [3]: 50 µg/mL (≈ 35.6 µM); MIC (P. aeruginosa (ST175–1) [4]): 50 µg/mL (≈ 35.6 µM); MIC (A. baumannii ATCC 19,606 [5]): 6.25 µg/mL (≈ 4.45 µM); MIC (A. baumannii IB010 [6]): 25 µg/mL (≈ 17.8 µM); MIC (A. baumannii Ab-1 [7]): 12.5 µg/mL (≈ 8.9 µM); MIC [8]: 12.5 µg/mL (≈ 8.9 µM); MIC (K. pneumoniae CG258 [9]): 6.25 µg/mL (≈ 4.45 µM); MIC (E. coli ATCC 25,922 [10]): 6.25 µg/mL (≈ 4.45 µM); MIC (E. coli ESBL 1057.1 [11]): 12.5 µg/mL (≈ 8.9 µM); MBC (S. aureus ATCC 29,213 [12]): 25 µg/mL (≈ 17.8 µM); MBC (S. aureus MRSA USA 300 [13]): 50 µg/mL (≈ 35.6 µM); MBC [14]: 50 µg/mL (≈ 35.6 µM); MBC (P. aeruginosa (ST175–1) [15]): 50 µg/mL (≈ 35.6 µM); MBC (A. baumannii ATCC 19,606 [16]): 6.25 µg/mL (≈ 4.45 µM); MBC (A. baumannii IB010 [17]): 25 µg/mL (≈ 17.8 µM); MBC (A. baumannii Ab-1 [18]): 12.5 µg/mL (≈ 8.9 µM); MBC [19]: 12.5 µg/mL (≈ 8.9 µM); MBC (K. pneumoniae CG258 [20]): 6.25 µg/mL (≈ 4.45 µM); MBC (E. coli ATCC 25,922 [21]): 6.25 µg/mL (≈ 4.45 µM); MBC (E. coli ESBL 1057.1 [22]): 12.5 µg/mL (≈ 8.9 µM); growth inhibition of all the strains [23]: ≈ 90%; highest MBC observed (11 bacterial strains): 40 µM; bactericidal activity in time-kill assay (K. pneumoniae CG258 [24]; 6 h): able to reduce growth to bactericidal level; bactericidal activity in time-kill assay (K. pneumoniae CG258 [24]; 24 h): not at 24 h; SBF index compared to BP607 (P. aeruginosa ST175–1): reduced SBF indices compared to BP607; SBF index compared to BP607 (A. baumannii ATCC 19,606 [25]): reduced SBF indices compared to BP607; SBF index compared to BP607 (A. baumannii Ab-1 [26]): reduced SBF indices compared to BP607; SBF index compared to BP607 [27]: reduced SBF indices compared to BP607; production of biofilm (E. coli ATCC 25,922 [28]): reduced production of biofilm; remaining at 1 h, 333.33 µM (Stability in human serum): 15%; survival after 24h [29]: 100%
